In test [1] the target is T1, Protein cereblon/Histone-lysine N-methyltransferase EZH2 (Homo sapiens) (UniProt Q15910+Q96SW2). The test is described as follows: PROTAC activity at CRBN E3 ligase/EZH2 in PRC2 complex in human WSUDLCL2 cells assessed as reduction in H3K27me3 level incubated for 48 hrs by Western blot analysis. In kind it is cell-based. The settings on record: dose 1-10 µM. Put shortly:
(§1)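 WSU-DLCL-2 cells treated 48 h (1 μM for the single-concentration screen), lysed; SDS-PAGE, nitrocellulose transfer, 5% milk block, primary antibody 4 °C overnight, chemiluminescence. Bands quantified by densitometry, normalized to GAPDH, expressed relative to DMSO-treated cells; mean ± SD of three independent experiments, t-test.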

For test [2], the target named is T1, Protein cereblon/Histone-lysine N-methyltransferase EZH2 (Homo sapiens). The test can be described thus: PROTAC activity at CRBN E3 ligase/EZH2 in PRC2 complex in human WSUDLCL2 cells assessed as reduction in H3K27me3 level at 1 uM incubated for 48 hrs by Western blot analysis relative to control. Type of test: cell-based. Also noted: scale not given: the % may be the effect or the level left. In outline:
as §1

For test [3] the target is unchanged. The test is described as follows: PROTAC activity at CRBN E3 ligase/EZH2 in PRC2 complex in human LNCaP cells assessed as induction of RbAp48 degradation by measuring reduction in RbAp48 protein level at 1 uM incubated for 48 hrs by Western blot analysis. Type of test: cell-based. Put shortly: (§2)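 Cancer cell lines exposed to 1 μM compound for 48 h. Lysates immunoblotted (SDS-PAGE, nitrocellulose, 5% milk block, primary antibody overnight at 4 °C) for EZH2, SUZ12, EED, RbAp48 and H3K27me3. Bands quantified by densitometry and normalized to GAPDH.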

Test [4] shares this target. The test is described as follows: PROTAC activity at CRBN E3 ligase/EZH2 in PRC2 complex in human LNCaP cells assessed as reduction in H3K27me3 level at 1 uM incubated for 48 hrs by Western blot analysis. Type of test: cell-based. Put shortly:
(§3)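 Cells cultured in DMEM or RPMI 1640 with 10% FBS and 1% penicillin-streptomycin, 37 °C, 5% CO2; exposed to 1 μM compound for 48 h. Lysates run on SDS-PAGE and transferred to nitrocellulose. Blocked 2 h in 5% skim milk, primary antibody overnight at 4 °C, then secondary antibody. Chemiluminescent detection of PRC2 subunits and H3K27me3.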

The target is the same in test [5]. The test can be described thus: PROTAC activity at CRBN E3 ligase/EZH2 in PRC2 complex in human DU-145 cells assessed as induction of EED degradation by measuring reduction in EED protein level at 1 uM incubated for 48 hrs by Western blot analysis. Type of test: cell-based. In outline: as §2
For test [6] the target is unchanged. The test can be described thus: PROTAC activity at CRBN E3 ligase/EZH2 in PRC2 complex in human DU-145 cells assessed as induction of RbAp48 degradation by measuring reduction in RbAp48 protein level at 1 uM incubated for 48 hrs by Western blot analysis. In kind it is cell-based. Put shortly:
as §2

The target is the same in test [7]. The test is described as follows: PROTAC activity at CRBN E3 ligase/EZH2 in PRC2 complex in human A2780 cells assessed as induction of EED degradation by measuring reduction in EED protein level at 1 uM incubated for 48 hrs by Western blot analysis. In kind it is cell-based. In outline: as §2
The target is the same in test [8]. The test is described as follows: PROTAC activity at CRBN E3 ligase/EZH2 in PRC2 complex in human A2780 cells assessed as induction of RbAp48 degradation by measuring reduction in RbAp48 protein level at 1 uM incubated for 48 hrs by Western blot analysis. In kind it is cell-based. In outline: as §2
Test [9] shares this target. The test is described as follows: PROTAC activity at CRBN E3 ligase/EZH2 in PRC2 complex in human SK-OV-3 cells assessed as induction of RpAb48 degradation by measuring reduction in RpAb48 protein level at 1 uM incubated for 48 hrs by Western blot analysis. In kind it is cell-based. In outline:
as §3

Test [10] shares this target. The test is described as follows: PROTAC activity at CRBN E3 ligase/EZH2 in PRC2 complex in human WSUDLCL2 cells assessed as downregulation of RbAp48 expression at 1 uM pretreated with GSK126 for 4 hrs followed by compound addition and measured after 48 hrs by Western blot analysis. In kind it is cell-based. Put shortly:
(§4)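 WSU-DLCL-2 cells pretreated 4 h with the named inhibitor, then compound added and incubated a further 48 h. EZH2, SUZ12, EED and RbAp48 measured by western blot (nitrocellulose transfer, skim-milk block, primary antibody overnight at 4 °C, chemiluminescent detection).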

The test system of another test is WSUDLCL2. The test is described as follows: Upregulation of CDKN2A mRNA expression in human WSUDLCL2 cells at 1 uM incubated for 48 hrs by qRT-PCR analysis. In kind it is functional, cell-based. In outline: (§5)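 WSU-DLCL-2 or Pfeiffer cells treated 48 h. Trizol RNA extraction, reverse transcription, SYBR qPCR (95 °C 30 s; 40 cycles of 95 °C 6 s, 60 °C 20 s). mRNA normalized to DMSO-treated cells; mean ± SD of three independent experiments, t-test.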

Test [11] has as its system Pfeiffer. The test is described as follows: Upregulation of CDKN2A mRNA expression in human Pfeiffer cells at 1 uM incubated for 48 hrs by qRT-PCR analysis. In kind it is functional, cell-based. Put shortly:
as §5

The next test deals with A549. The test is described as follows: Downregulation of CENPK mRNA expression in human A549 cells at 10 uM incubated for 48 hrs by qRT-PCR analysis. In kind it is functional, cell-based. Put shortly: (§6)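 Cells treated 48 h. Total RNA extracted with Trizol, reverse-transcribed, and SYBR RT-qPCR run: 95 °C 30 s, then 40 cycles of 95 °C 6 s and 60 °C 20 s. mRNA normalized to the DMSO-treated group. Mean SD of three independent experiments, t-test versus DMSO.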

A further test relates to MDA-MB-468. The test can be described thus: Downregulation of TACC3 mRNA expression in human MDA-MB-468 cells at 10 uM incubated for 48 hrs by qRT-PCR analysis. Type of test: functional, cell-based. In outline: as §6
Test [12] concerns Pfeiffer. The test can be described thus: Antiproliferative activity against human Pfeiffer cells harboring EZH2-A677G mutant assessed as inhibition of cell growth incubated for 3 to 7 days by optical microscopic analysis (Rvb= 0.49 uM). In kind it is functional, cell-based.
The subject of the next test is NCI-H1299. The test is described as follows: Antiproliferative activity against human NCI-H1299 cells harboring SWI/SNF mutant assessed as inhibition of cell growth at 10 uM treated for 9 days by optical microscopic analysis. In kind it is functional, cell-based. Particulars: time 9.0 day. Put shortly:
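Cells seeded at 5 × 10³ per well, grown 24 h, then exposed to compound at 10 μM for 9 days with medium refreshed. Cells were photographed and counted on days 1, 3, 5, 7 and 9. For lines 1-2, EZH2-targeting or control shRNA was induced in the cells. Mean SD of three independent experiments; t-test against control.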

Test [13] addresses T1, Protein cereblon/Histone-lysine N-methyltransferase EZH2 (Homo sapiens). The test is described as follows: PROTAC activity at CRBN E3 ligase/EZH2 in PRC2 complex in human WSUDLCL2 cells assessed as downregulation of EZH2 expression at 1 uM pretreated with MLN4924 for 4 hrs followed by compound addition and measured after 48 hrs by Western blot analysis. In kind it is cell-based. Put shortly: as §4

For test [14] the target is unchanged. The test is described as follows: PROTAC activity at CRBN E3 ligase/EZH2 in PRC2 complex in human WSUDLCL2 cells assessed as downregulation of EZH2 expression at 1 uM pretreated with EPZ6438 for 4 hrs followed by compound addition and measured after 48 hrs by Western blot analysis. In kind it is cell-based. Put shortly:
as §4

For test [15] the target is unchanged. The test can be described thus: PROTAC activity at CRBN E3 ligase/EZH2 in PRC2 complex in human WSUDLCL2 cells assessed as downregulation of SUZ12 expression at 1 uM pretreated with EPZ6438 for 4 hrs followed by compound addition and measured after 48 hrs by Western blot analysis. Type of test: cell-based. Put shortly:
as §4

Calls of active or inactive are those of the source. The calls are words filed in the database; no cut-off is given here.

T1 sequence (Q15910 whole entry, looked up): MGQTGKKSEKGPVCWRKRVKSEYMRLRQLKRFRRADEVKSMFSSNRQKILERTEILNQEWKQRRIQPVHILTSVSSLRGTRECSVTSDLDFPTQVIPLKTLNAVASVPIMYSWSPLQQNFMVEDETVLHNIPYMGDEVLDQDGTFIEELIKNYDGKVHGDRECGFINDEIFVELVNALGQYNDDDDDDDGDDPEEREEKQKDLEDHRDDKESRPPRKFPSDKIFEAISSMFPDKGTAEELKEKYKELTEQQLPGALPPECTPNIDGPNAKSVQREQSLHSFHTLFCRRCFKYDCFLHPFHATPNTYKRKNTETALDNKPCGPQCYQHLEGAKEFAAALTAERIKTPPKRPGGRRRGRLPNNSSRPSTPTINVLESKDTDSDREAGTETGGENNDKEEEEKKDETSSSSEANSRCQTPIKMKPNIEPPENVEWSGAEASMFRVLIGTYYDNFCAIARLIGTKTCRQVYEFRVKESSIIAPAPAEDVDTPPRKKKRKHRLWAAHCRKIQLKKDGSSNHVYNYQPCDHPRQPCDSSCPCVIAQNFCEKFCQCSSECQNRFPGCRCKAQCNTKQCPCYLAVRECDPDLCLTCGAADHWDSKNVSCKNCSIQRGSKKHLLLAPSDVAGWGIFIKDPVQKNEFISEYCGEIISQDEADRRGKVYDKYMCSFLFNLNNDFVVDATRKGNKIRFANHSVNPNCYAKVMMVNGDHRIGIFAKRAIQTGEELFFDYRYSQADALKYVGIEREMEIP
T1 sequence (Q96SW2 whole entry, looked up): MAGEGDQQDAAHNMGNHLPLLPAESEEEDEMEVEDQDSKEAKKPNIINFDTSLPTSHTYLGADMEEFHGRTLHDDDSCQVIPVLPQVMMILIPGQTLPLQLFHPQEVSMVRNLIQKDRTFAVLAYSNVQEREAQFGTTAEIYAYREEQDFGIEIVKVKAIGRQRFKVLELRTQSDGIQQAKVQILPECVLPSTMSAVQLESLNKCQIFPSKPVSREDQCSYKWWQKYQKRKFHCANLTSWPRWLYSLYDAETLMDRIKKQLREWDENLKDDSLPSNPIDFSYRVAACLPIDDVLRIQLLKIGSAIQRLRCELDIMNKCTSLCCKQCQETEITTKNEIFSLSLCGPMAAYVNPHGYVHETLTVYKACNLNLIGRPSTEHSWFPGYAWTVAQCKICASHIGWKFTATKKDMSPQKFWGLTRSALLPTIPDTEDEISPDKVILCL

On to `CCN(c1cc(-c2ccc(CN3CCN(CCCCCCCOc4cccc5c4C(=O)N(C4CCC(=O)NC4=O)C5=O)CC3)cc2)cc(C(=O)NCc2c(C)cc(C)[nH]c2=O)c1C)C1CCOCC1` (centres undefined), for which the Activity result in test [1] is “Dose-Dependent Effect”; in test [2], 83%. Moreover, the outcome in test [3], in [4], in test [5], in [6], in [7] and in test [8] was Active. In addition, the outcome (in test [9]; with A549; in the test with MDA-MB-468; in the test on NCI-H1299) was Active. Besides, the result (in test [10]; in the test with WSUDLCL2; with Pfeiffer [11]; in test [13]; in test [14]; in test [15]) was inactive. Also, the IC50 in the test on Pfeiffer [12] amounted to 210 nM.

Values taken from ChEMBL document CHEMBL5038571, “Design and Synthesis of EZH2-Based PROTACs to Degrade the PRC2 Complex for Targeting the Noncatalytic Activity of EZH2” (J Med Chem, 2021).
